Tests used:
Format in all cases: functional
Mus musculus [1] = assay: Antitumor activity expressed as the no. of mice surviving >6 months was tested against fibrosarcoma at the dosage of 50 mg/kg (ip)
In short: (§1)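 Fibrosarcoma was established by sc inoculation of 4 × 10⁶ cells in mice. On day 3 they received a single ip or sc injection of compound freshly suspended in 0.89% saline, with 5–10 mice per group. The count is of mice surviving 6 months or more after treatment, scored as tumor-free, with the percentage of the group also given.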

Mus musculus [2] = assay: Antitumor activity expressed as average body weight change was tested against fibrosarcoma at the dosage of 25 mg/kg (Ip)
In short: (§2)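 Fibrosarcoma-bearing C₃H/He mice (4 × 10⁶ cells sc) received a single ip or sc dose in 0.89% saline on day three after transplant; controls received saline. The day of injection was taken as day zero. Mice were weighed on alternate days up to 4 weeks. Values are average % weight change from the day of treatment to day 21.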

Mus musculus [3] = assay: Antitumor activity expressed as average body weight change was tested against fibrosarcoma at the dosage of 5 mg/kg (sc); in short: as §2
Mus musculus [4] = assay: Antitumor activity expressed as %T/C was tested against fibrosarcoma at the dosage of 5 mg/Kg (ip)
In short: (§3)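 Fibrosarcoma: 4 × 10⁶ cells were given sc to C₃H/He mice, 25–30 g. A single ip or sc dose in 0.89% saline followed on day three, with saline-injected controls. Mean life span of nonsurvivors excludes mice surviving 6 months or more, which were counted as tumour-free. T/C% is treated mean survival, excluding tumour-free survivors, divided by untreated mean life span ×100.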

Mus musculus [5] = assay: Antitumor activity expressed as mean life span of nonsurvivors in days (T/C) was tested against fibrosarcoma at the dosage of 10 mg/kg (sc); 37/27
In short: (§4)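 On day 3 after transplantation they received a single ip or sc dose of compound freshly suspended in 0.89% saline. Saline-injected controls were used, with 5–10 mice per group. Mean life span of treated nonsurvivors is shown against untreated controls, excluding mice surviving ≥6 months.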

Mus musculus [6] = assay: Antitumor activity expressed as %T/C was tested against fibrosarcoma at the dosage of 5 mg/Kg (sc); in short: as §3
Mus musculus [7] = assay: Antitumor activity expressed as %T/C was tested against fibrosarcoma at the dosage of 10 mg/Kg (sc); in short: as §3
Mus musculus [8] = assay: Antitumor activity against Dalton's lymphoma infected mice at the dosage of 25 mg/kg (ip) and expressed as no. of mice injected; T/C= 5/5
Mus musculus [9] = assay: Antitumor activity against fibrosarcoma infected mice at the dosage of 5 mg/kg (sc) and expressed as no. of mice injected; T/C= 7/7
Mus musculus [10] = assay: Antitumor activity against fibrosarcoma infected mice at the dosage of 25 mg/kg (sc) and expressed as no. of mice injected; T/C= 8/9
Mus musculus [11] = assay: Antitumor activity against fibrosarcoma infected mice at the dosage of 5 mg/kg (ip) and expressed as no. of mice injected; T/C= 8/6
Mus musculus [12] = assay: Antitumor activity expressed as mean life span of nonsurvivors in days (T/C) was tested against fibrosarcoma at the dosage of 5 mg/kg (ip); 41/27; in short: as §4
Mus musculus [13] = assay: Antitumor activity expressed as average body weight change was tested against fibrosarcoma at the dosage of 50 mg/kg (Ip); in short: as §2
Mus musculus [14] = assay: Antitumor activity expressed as mean life span of nonsurvivors in days (T/C) was tested against fibrosarcoma at the dosage of 25 mg/kg (ip); 40/28; in short: as §4
Mus musculus [15] = assay: Antitumor activity expressed as %T/C was tested against Dalton's lymphoma at the dosage of 25 mg/Kg (ip)
In short: (§5)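 Dalton's lymphoma: 2 × 10⁷ ascites cells were given ip to DbA mice, 18–20 g. A single ip dose in 0.89% saline followed on day two, with saline-injected controls. Mean life span was calculated excluding mice that survived 6 months or more. T/C% is the mean survival of treated mice, excluding tumour-free survivors, divided by the mean life span of untreated mice ×100.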

Mus musculus [16] = assay: Antitumor activity expressed as %T/C was tested against fibrosarcoma at the dosage of 25 mg/Kg (ip); in short: as §3
Mus musculus [17] = assay: Antitumor activity expressed as mean life span of nonsurvivors in days (T/C) was tested against fibrosarcoma at the dosage of 50 mg/kg (ip); 45/27; in short: as §4
Mus musculus [18] = assay: Antitumor activity expressed as %T/C was tested against fibrosarcoma at the dosage of 25 mg/Kg (sc); in short: as §3
Mus musculus [19] = assay: Antitumor activity against fibrosarcoma infected mice at the dosage of 50 mg/kg (ip) and expressed as no. of mice injected; T/C= 8/8
Mus musculus [20] = assay: Antitumor activity against fibrosarcoma infected mice at the dosage of 25 mg/kg (ip) and expressed as no. of mice injected; T/C= 10/10
Mus musculus [21] = assay: Antitumor activity expressed as %T/C was tested against Dalton's lymphoma at the dosage of 10 mg/Kg (ip); in short: as §5
Mus musculus [22] = assay: Antitumor activity expressed as the no. of mice surviving >6 months was tested against fibrosarcoma at the dosage of 25 mg/kg (sc); in short: as §1
Mus musculus [23] = assay: Antitumor activity expressed as mean life span of nonsurvivors in days (T/C) was tested against Dalton's lymphoma at the dosage of 10 mg/kg (ip); 33/21
Mus musculus [24] = assay: Antitumor activity against fibrosarcoma infected mice at the dosage of 10 mg/kg (ip) and expressed as no. of mice injected; T/C= 6/6
Mus musculus [25] = assay: Antitumor activity expressed as %T/C was tested against fibrosarcoma at the dosage of 10 mg/Kg (ip); in short: as §3
Mus musculus [26] = assay: Antitumor activity expressed as %T/C was tested against Dalton's lymphoma at the dosage of 2 mg/Kg (ip); in short: as §5
Mus musculus [27] = assay: Antitumor activity expressed as mean life span of nonsurvivors in days (T/C) was tested against Dalton's lymphoma at the dosage of 2 mg/kg (ip); 27/21
Mus musculus [28] = assay: Antitumor activity expressed as %T/C was tested against fibrosarcoma at the dosage of 50 mg/Kg (ip); in short: as §3
Mus musculus [29] = assay: Antitumor activity expressed as the no. of mice surviving >6 months was tested against fibrosarcoma at the dosage of 5 mg/kg (ip); in short: as §1
Mus musculus [30] = assay: Antitumor activity expressed as mean life span of nonsurvivors in days (T/C) was tested against fibrosarcoma at the dosage of 5 mg/kg (sc); 36/26; in short: as §4
Mus musculus [31] = assay: Antitumor activity expressed as the no. of mice surviving >6 months was tested against fibrosarcoma at the dosage of 25 mg/kg (ip); in short: as §1
Mus musculus [32] = assay: Antitumor activity expressed as mean life span of nonsurvivors in days (T/C) was tested against Dalton's lymphoma at the dosage of 25 mg/kg (ip); 41/21
Mus musculus [33] = assay: Antitumor activity against Dalton's lymphoma infected mice at the dosage of 2 mg/kg (ip) and expressed as no. of mice injected; T/C= 5/5
Mus musculus [34] = assay: Antitumor activity expressed as average body weight change was tested against fibrosarcoma at the dosage of 25 mg/kg (sc); in short: as §2
Mus musculus [35] = assay: Antitumor activity against Dalton's lymphoma infected mice at the dosage of 10 mg/kg (ip) and expressed as no. of mice injected; T/C= 5/5
Mus musculus [36] = assay: Antitumor activity expressed as mean life span of nonsurvivors in days (T/C) was tested against fibrosarcoma at the dosage of 10 mg/kg (ip); 38/26; in short: as §4
Mus musculus [37] = assay: Antitumor activity expressed as the no. of mice surviving >6 months was tested against fibrosarcoma at the dosage of 10 mg/kg (ip); in short: as §1
Mus musculus [38] = assay: Antitumor activity expressed as average body weight change was tested against fibrosarcoma at the dosage of 10 mg/kg (sc); in short: as §2
Mus musculus [39] = assay: Antitumor activity expressed as mean life span of nonsurvivors in days (T/C) was tested against fibrosarcoma at the dosage of 25 mg/kg (sc); 41/26; in short: as §4
Mus musculus [40] = assay: Antitumor activity expressed as average body weight change was tested against fibrosarcoma at the dosage of 10 mg/kg (Ip); in short: as §2
Mus musculus [41] = assay: Antitumor activity against fibrosarcoma infected mice at the dosage of 10 mg/kg (sc) and expressed as no. of mice injected; T/C= 8/7
Mus musculus [42] = assay: Antitumor activity expressed as average body weight change was tested against fibrosarcoma at the dosage of 5 mg/kg (Ip); in short: as §2

## O=C(NN=C(S)c1ccco1)c1ccccc1O
Mus musculus [1]
  No. of mice surviving >6 months: 6
Mus musculus [2]
  Average body weight change: 7.88%
Mus musculus [3]
  Average body weight change: 11.62%
Mus musculus [4]
  T/C: 152%
Mus musculus [5]
  T/C: 37 days
Mus musculus [6]
  T/C: 139%
Mus musculus [7]
  T/C: 137%
Mus musculus [8]
  T/C: 5
Mus musculus [9]
  T/C: 7
Mus musculus [10]
  T/C: 8
Mus musculus [11]
  T/C: 8
Mus musculus [12]
  T/C: 41 days
Mus musculus [13]
  Average body weight change: 2.65%
Mus musculus [14]
  T/C: 40 days
Mus musculus [15]
  T/C: 195%
Mus musculus [16]
  T/C: 143%
Mus musculus [17]
  T/C: 45 days
Mus musculus [18]
  T/C: 158%
Mus musculus [19]
  T/C: 8
Mus musculus [20]
  T/C: 10
Mus musculus [21]
  T/C: 157%
Mus musculus [22]
  No. of mice surviving >6 months: 6
Mus musculus [23]
  T/C: 33 days
Mus musculus [24]
  T/C: 6
Mus musculus [25]
  T/C: 146%
Mus musculus [26]
  T/C: 128%
Mus musculus [27]
  T/C: 27 days
Mus musculus [28]
  T/C: 167%
Mus musculus [29]
  No. of mice surviving >6 months: 4
Mus musculus [30]
  T/C: 36 days
Mus musculus [31]
  No. of mice surviving >6 months: 5
Mus musculus [32]
  T/C: 41 days
Mus musculus [33]
  T/C: 5
Mus musculus [34]
  Average body weight change: 9.96%
Mus musculus [35]
  T/C: 5
Mus musculus [36]
  T/C: 38 days
Mus musculus [37]
  No. of mice surviving >6 months: 3
Mus musculus [38]
  Average body weight change: 12.31%
Mus musculus [39]
  T/C: 41 days
Mus musculus [40]
  Average body weight change: 11.27%
Mus musculus [41]
  T/C: 8
Mus musculus [42]
  Average body weight change: 15.1%
